Results reported in PMC7719388 (Clinical and Translational Science, 2020).
Entries after “also recorded” stand apart in the source; their conditions may differ. Read-outs that look alike come from different tables or passages of the source. One block for each molecule: values may come before it.

Experiments:
[1] = tested on: healthy male subjects; experiment: 24-hour Holter ECG: QTcF, QT subintervals and concentration-effect analysis; assay type: in vivo, human; settings: for ΔΔ Tp‐Tend / ΔΔJp‐Tpc / ΔΔQRS / ΔΔQTcF: model prediction at geometric mean Cmax
Method in brief: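 Healthy men aged 18–45 received a 30-min IV infusion of test compound or 0.9% NaCl placebo, randomized and double-blind. 12-lead Holter recording ran for 24 h from just before dosing. At set times subjects lay supine for at least 8 min, and triplicate ECGs were extracted from the last 3 min. A blinded operator used global median beat analysis. QT was Fridericia-corrected and split into QRS, Jp‑Tpc and Tp‑Tend. Placebo-corrected change from baseline was modelled linearly against concentration, with subject as a random effect, and predicted at geometric mean Cmax per dose.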

[2] = tested on: minipigs; settings: high dose levels (equivalent to 27.3 mg/kg in man); cited from earlier work
[3] = Pharmacokinetics after 30-minute intravenous infusion; assay type: in vivo, human
Method in brief: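 Healthy men received a 30-min IV infusion of test compound. Serum levels were measured by validated LC‑MS/MS (lower limit of quantification 5 ng/mL), with samples taken after each ECG extraction. Noncompartmental analysis was done per dose level. Values below the limit were set to zero before Tmax and treated as missing after Tmax.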

[4] = tested on: KCa2 channel; experiment: In vitro inhibition of KCa2 channels; assay type: biochemical; settings: equivalent of 0.77 µM
[5] = tested on: conscious pigs; settings: ref unpublished data; cited from earlier work
[6] = tested on: healthy male subjects; experiment: First-in-human single ascending dose study: safety and tolerability; assay type: in vivo
Method in brief: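 Six cohorts were randomized 6 active vs 2 placebo (5 vs 2 in cohort 1), with two sentinel subjects dosed 48 h ahead. Dosing was a 30-min IV infusion. Cohorts 1–3 used sterile water diluent and an 18G cannula. Cohorts 4–6 used 5% glucose at 1 mg/mL, a 16G cannula in the largest antecubital vein and a 5 mL 5% glucose flush. Monitoring covered AEs, physical examinations, vital signs, 24-h Holter and laboratory tests; discharge was at 7 days.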

[7] = tested on: healthy male subjects; experiment: Tremorography; assay type: in vivo, human; settings: all dose levels
Method in brief: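 A three-axis accelerometer was taped to the dorsal mid third ray of the right hand. Subjects sat semirecumbent with the arm extended horizontally, hand dorsum up, at predefined pre- and post-dose times. Each axis was bandpass filtered at 1–20 Hz (zero-phase third-order Butterworth). Power spectral densities were combined by L1-norm, and the read-outs were peak frequency and its amplitude.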

[8] = in vitro, 30 µM (estimated concentration: 12,000 ng/mL); preclinical; cited from earlier work
[9] = in man, assumed; cited from earlier work
[10] = tested on: KCa2 channel; settings: cited from earlier work
[11] = tested on: Kv11.1 (human ether‐à‐go‐go‐related gene) channel; settings: read-out: IC50 for the Kv11.1 channel; in vitro; ref unpublished data; cited from earlier work
[12] = cited from earlier work
[13] = 2 mg/kg, mean volume 15.0 mL, 6 subjects
[14] = 2 mg/kg, mean volume 33.3 mL, 6 subjects
[15] = 1.5 and 2 mg/kg, 3+3 subjects, changed formulation
[16] = 3 and 4 mg/kg, 3+3 subjects, changed formulation
[17] = 5 and 6 mg/kg, 3+3 subjects, changed formulation

Geometric mean Cmax of AP30663 ([3]; 1 mg/kg, 5 mg/mL): 3398 ng/mL | Geometric mean Cmax of AP30663 ([3]; 1.5 mg/kg, 1 mg/mL): 4428 ng/mL | Geometric mean Cmax of AP30663 ([3]; 2 mg/kg, 1 mg/mL): 4644 ng/mL | Geometric mean Cmax of AP30663 ([3]; 2 mg/kg, 5 mg/mL): 6609 ng/mL | Geometric mean Cmax of AP30663 ([3]; 2 mg/kg, 10 mg/mL): 7154 ng/mL | Geometric mean Cmax of AP30663 ([3]; 3 mg/kg, 1 mg/mL): 7950 ng/mL | Geometric mean Cmax of AP30663 ([3]; 4 mg/kg, 1 mg/mL): 7994 ng/mL | Geometric mean Cmax of AP30663 ([3]; 5 mg/kg, 1 mg/mL): 7941 ng/mL | observed maximum total plasma concentration ([3]; 6 mg/kg dose level): around 25.5 µM | Geometric mean Cmax of AP30663 ([3]; 6 mg/kg, 1 mg/mL): 10245 ng/mL | dose proportionality of Cmax ([3]; 1-6 mg/kg): less than dose proportional increase | median Tmax ([3]; 30‐minute linear infusion): 30 min | Volume of distribution ([3]; highest dose levels): 98.4 L | clearance ([3]; lower dose levels): 11.5 L/h | Volume of distribution ([3]; lowest dose): 65.8 L | mean clearance ([3]; overall): 12.5 ± 3.2 L/h | clearance ([3]; three highest dose levels): 15.9 L/h | dose normalized Cmax and area under the curve (AUC) ([3]; with increasing doses): decreased with increasing doses | IC50 for the KCa2 channel, equivalent concentration [4]: ~ 300 ng/mL | tremorography mean amplitude [7]: 0.2 mG^2•Hz^‐1 | tremorography recordings [7]: normal and unchanged
Compound: CN(CC#N)C(=O)C[C@H](Nc1nc2ccccc2[nH]1)c1cccc(C(F)(F)F)c1 [AP30663]
ΔΔ Tp‐Tend ([1]; 1 mg/kg, 5 mg/mL): 1.9 ± 1.3 ms | ΔΔJp‐Tpc ([1]; 1 mg/kg, 5 mg/mL): 6.2 ± 3.0 ms | ΔΔQRS ([1]; 1 mg/kg, 5 mg/mL): 1.0 ± 1.0 ms | ΔΔQTcF ([1]; 1 mg/kg, 5 mg/mL, mean ± SD): 10.5 ± 3.3 ms | ΔΔ Tp‐Tend ([1]; 1.5 mg/kg, 1 mg/mL): 2.6 ± 1.4 ms | ΔΔJp‐Tpc ([1]; 1.5 mg/kg, 1 mg/mL): 7.0 ± 3.0 ms | ΔΔQRS ([1]; 1.5 mg/kg, 1 mg/mL): 0.9 ± 1.0 ms | ΔΔQTcF ([1]; 1.5 mg/kg, 1 mg/mL): 11.8 ± 3.4 ms | ΔΔ Tp‐Tend ([1]; 2 mg/kg, 1 mg/mL): 2.8 ± 1.4 ms | ΔΔJp‐Tpc ([1]; 2 mg/kg, 1 mg/mL): 7.2 ± 3.0 ms | ΔΔQRS ([1]; 2 mg/kg, 1 mg/mL): 0.9 ± 1.9 ms | ΔΔQTcF ([1]; 2 mg/kg, 1 mg/mL): 12.0 ± 3.5 ms | ΔΔ Tp‐Tend ([1]; 2 mg/kg, 5 mg/mL): 4.1 ± 1.7 ms | ΔΔJp‐Tpc ([1]; 2 mg/kg, 5 mg/mL): 8.8 ± 3.3 ms | ΔΔQRS ([1]; 2 mg/kg, 5 mg/mL): 0.6 ± 1.1 ms | ΔΔQTcF ([1]; 2 mg/kg, 5 mg/mL): 14.4 ± 3.9 ms | ΔΔ Tp‐Tend ([1]; 2 mg/kg, 10 mg/mL): 4.5 ± 1.8 ms | ΔΔJp‐Tpc ([1]; 2 mg/kg, 10 mg/mL): 9.2 ± 3.3 ms | ΔΔQRS ([1]; 2 mg/kg, 10 mg/mL): 0.5 ± 1.1 ms | ΔΔQTcF ([1]; 2 mg/kg, 10 mg/mL): 15.1 ± 4.1 ms | ΔΔ Tp‐Tend ([1]; 3 mg/kg, 1 mg/mL): 5.0 ± 1.9 ms | ΔΔJp‐Tpc ([1]; 3 mg/kg, 1 mg/mL): 9.8 ± 3.5 ms | ΔΔQRS ([1]; 3 mg/kg, 1 mg/mL): 0.4 ± 1.2 ms | ΔΔQTcF ([1]; 3 mg/kg, 1 mg/mL): 16.0 ± 4.3 ms | ΔΔ Tp‐Tend ([1]; 4 mg/kg, 1 mg/mL): 5.0 ± 1.9 ms | ΔΔJp‐Tpc ([1]; 4 mg/kg, 1 mg/mL): 9.9 ± 3.5 ms | ΔΔQRS ([1]; 4 mg/kg, 1 mg/mL): 0.4 ± 1.2 ms | ΔΔQTcF ([1]; 4 mg/kg, 1 mg/mL): 16.1 ± 4.3 ms | ΔΔ Tp‐Tend ([1]; 5 mg/kg, 1 mg/mL): 5.0 ± 1.9 ms | ΔΔJp‐Tpc ([1]; 5 mg/kg, 1 mg/mL): 9.8 ± 3.5 ms | ΔΔQRS ([1]; 5 mg/kg, 1 mg/mL): 0.4 ± 1.2 ms | ΔΔQTcF ([1]; 5 mg/kg, 1 mg/mL): 16.0 ± 4.3 ms | ΔΔ Tp‐Tend ([1]; 6 mg/kg, 1 mg/mL): 6.5 ± 2.3 ms | ΔΔJp‐Tpc ([1]; 6 mg/kg, 1 mg/mL): 11.7 ± 3.9 ms | ΔΔQRS ([1]; 6 mg/kg, 1 mg/mL): 0.1 ± 1.4 ms | effect on PR interval ([1]; all dose levels): no effect | effect on P‐wave duration ([1]; all dose levels): no effect | effect on QRS duration ([1]; all dose levels): no effect | effect on QTcF interval and QT subintervals ([1]; all dose levels): dose‐dependent transient effect | effect on RR interval ([1]; all dose levels): no effect | subjects with QTcF interval exceeding 450 ms ([1]; any dose level): no subject | subjects with QTcF interval prolongation of > 60 ms ([1]; any dose level): no subject | slope of concentration-effect on Tp‐Tend interval (± standard error) ([1]; prespecified linear model, P = 0.001): 0.670 ± 0.221 ms/(ug/mL) | slope of concentration-effect on QTcF interval (± standard error) ([1]; prespecified linear model, P = 0.003): 1.201 ± 0.431 ms/(ug/mL) | slope of concentration-effect on Jp‐Tpc interval (± standard error) ([1]; prespecified linear model, P = 0.007): 0.799 ± 0.327 ms/(ug/mL) | slope of concentration-effect on QRS duration (± standard error) ([1]; prespecified linear model, P = 0.870): −0.145 ± 0.129 ms/(ug/mL) | tremor [2]: induced tremor | atrial refractoriness [5]: selectively increase atrial refractoriness; also recorded: increased atrial refractoriness | conversion of vernakalant‐resistant AF [5]: converted vernakalant‐resistant AF | effect on ventricular repolarization [5]: little or no effect | reinduction of AF [5]: prevented its reinduction | Number of AEs ([6]; 1 mg/kg, 5 subjects): 1 | Number of infusion site AEs ([6]; 1 mg/kg, 5 subjects): 1 | Severity of AEs ([6]; 1 mg/kg, 5 subjects): Mild | Number of subjects with AEs ([6]; 1 mg/kg, 5 subjects, AEs considered related): 1 (20%) | Median duration of AEs ([6]; 1 mg/kg, 5 subjects, subject lost to follow-up, AE ongoing at day 7): >7 days ^a | Median duration of AEs [6, 13]: 0.521 days | Number of AEs [6, 13]: 4 | Number of infusion site AEs [6, 13]: 4 | Number of subjects with AEs [6, 13]: 4 (67%) | Severity of AEs [6, 13]: Mild | Median duration of AEs [6, 14]: 32 days | Number of AEs [6, 14]: 10 | Number of infusion site AEs [6, 14]: 10 | Number of subjects with AEs [6, 14]: 5 (83%) | Severity of AEs [6, 14]: Mild | Median duration of AEs [6, 15]: 1.08 days | Number of AEs [6, 15]: 3 | Number of infusion site AEs [6, 15]: 3 | Number of subjects with AEs [6, 15]: 1 (33%) | Severity of AEs [6, 15]: Mild | duration of hardening of the vein upon palpation until resolved ([6]; 2 subjects in cohort 3): ~4 months | Median duration of AEs [6, 16]: 13 days | Number of AEs [6, 16]: 2 | Number of infusion site AEs [6, 16]: 2 | Number of subjects with AEs [6, 16]: 1 (33%) | Severity of AEs [6, 16]: Mild | Median duration of AEs [6, 17]: 22 days | Number of AEs [6, 17]: 2 | Number of infusion site AEs [6, 17]: 2 | Number of subjects with AEs [6, 17]: 1 (33%) | Severity of AEs [6, 17]: Mild | central nervous system symptoms or signs ([6]; all dose levels): no symptoms or signs of engagement of the central nervous system | serious AEs ([6]; all dose levels): No serious AEs | number of AEs related to the administration site ([6]; cohorts 1–3): 15 | subjects with AEs related to the administration site ([6]; cohorts 1–3, 10 of 17 subjects): 59% | subjects with AEs related to the administration site ([6]; cohorts 4–6, 9 of 18 subjects): 50% | number of AEs related to the administration site ([6]; cohorts 4–6, changed administration procedure): 15 | overall safety and tolerability ([6]; doses up to 6 mg/kg): safe and systemically well‐tolerated; also recorded: safe and well‐tolerated systemically | time to full recovery of infusion site AEs ([6]; in vivo): up to 110 days | related AEs that were related to the infusion site ([6]; mild, temporary): 33 of 34 | number of AEs considered related to AP30663 administration ([6]; of 73 AEs in 30 of 47 subjects): 34 | effect on the ventricular interval [8]: no effect | free fraction [9]: 6.4% | inhibition of KCa2 channel subclasses [10]: inhibits all three subclasses of KCa2 channels | IC50 ([10]; read-out: IC50 for the KCa2 channel, preclinical, no reference given): 770 nM | IC50 ([10]; read-out: IC50 for the KCa2 channels, in vitro, ref unpublished data): ~1000 nM | IC50 [11]: 4000 nM

Compound: CN(CCOc1ccc(NS(C)(=O)=O)cc1)CCc1ccc(NS(C)(=O)=O)cc1 [Dofetilide, dofetilide]
effect on Jp‐Tpc interval per concentration [12]: 14.1 ms per ng/mL | effect on Tp‐Tend interval per concentration [12]: 14.5 ms per ng/mL
